According to ChEMBL document CHEMBL1123566, “Synthesis and cardiac electrophysiological activity of 2- and 3-[(substituted phenyl)alkyl]quinuclidines. Structure-activity relationships” (1987):
Several values for one entry are separate records, joined by “and”; a condition that tells them apart may be missing. Equal values may be shown once.

Experiments:
[1] = organism: Canis familiaris; assay: In vitro electrophysiological evaluation in canine cardiac ventricular muscle reported as % change for conduction time(CT) at 10 uM at 0.1-100 uM concentration range; Minimal (<10% decrease or increase in CT).; format: functional, Canis lupus familiaris, Muscle tissue
[2] = organism: Canis familiaris; assay: In vitro electrophysiological evaluation in canine cardiac occurred is 100 uM.; format: functional; conditions: Canis lupus familiaris; Heart
[3] = organism: Canis familiaris; assay: In vitro electrophysiological evaluation in canine cardiac Purkinje fibres reported as percent change Vmax at 10 uM at concentration range of 1-100 uM; Minimal (<10% decrease or increase in V max).; format: functional; conditions: Canis lupus familiaris, Purkinje fiber
How it was run: (§1)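 Canine cardiac Purkinje fibres, intracellular microelectrode recording, paced at a basic cycle length of 1 s. APD95 and Vmax read simultaneously. Compound: 10 mM stock in deionized water, diluted into Tyrode's solution, tested over the stated concentration range. Each fibre used once as its own control. Result is % change from control, given at 10 µM or as the maximum with its concentration. M = <10% decrease or an increase in Vmax.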

[4] = organism: Canis familiaris; assay: In vitro electrophysiological evaluation in canine cardiac Purkinje fibres reported as maximum percent change Vmax concentration range of 1-100 uM; Minimal (<10% decrease or increase in V max).; format: functional; conditions: Canis lupus familiaris; Purkinje fiber; how it was run: as §1
[5] = organism: Canis familiaris; assay: In vitro electrophysiological evaluation in canine cardiac Purkinje fibres reported as % change for action potential duration at a concentration of 10 uM; format: functional, Canis lupus familiaris, Purkinje fiber; how it was run: as §1
[6] = organism: Canis familiaris; assay: In vitro electrophysiological evaluation in canine cardiac ventricular muscle reported as maximum % change for functional refractory period (FRP) at 0.1-100 uM concentration range; concentration at which it occurred is 100 uM.; design: species or system Canis lupus familiaris, Muscle tissue
How it was run: (§2)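 Canine right ventricle and papillary muscle strips in oxygenated Tyrode's solution, fitted with stimulating and recording electrodes. The extra-stimulus conduction-interval method was adapted for in vitro use. FRP and CT were read from a conduction-interval curve before and after various compound concentrations, and expressed as percent change from control. Compounds were taken from 10 mM deionized-water stock into Tyrode's. Each strip was used once as its own control.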

[7] = organism: Canis familiaris; assay: In vitro electrophysiological activity in canine cardiac occurred is 100 uM.; format: functional, Canis lupus familiaris, Heart
[8] = organism: Canis familiaris; assay: In vitro electrophysiological evaluation in canine cardiac ventricular muscle reported as % change for the functional refractory period (FRP) at 10 uM at concentration range of 0.1-100 uM; design: species or system Canis lupus familiaris, Muscle tissue; how it was run: as §2
[9] = organism: Canis familiaris; assay: In vitro electrophysiological evaluation in canine cardiac Purkinje fibres reported as % change for action potential duration at 10 uM at 1-100 uM concentration range; format: functional, Canis lupus familiaris, Purkinje fiber; how it was run: as §1
[10] = organism: Canis familiaris; assay: In vitro electrophysiological evaluation in canine cardiac ventricular muscle reported as maximum % change for conduction time(CT) at […] concentration range; Minimal (<10% decrease or increase in CT).; format: functional, Canis lupus familiaris, Muscle tissue; how it was run: as §2
[11] = organism: Canis familiaris; assay: In vitro electrophysiological evaluation in canine cardiac Purkinje fibres reported as percent change Vmax concentration range of 1-100 uM; format: functional; conditions: Canis lupus familiaris; Purkinje fiber
How it was run: (§3)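 Canine cardiac Purkinje fibers, intracellular recording, paced at a basic cycle length of 1 s. APD95 and Vmax are recorded together across cumulative concentrations. Compound is a 10 mM aqueous stock diluted into Tyrode's solution. Each fiber is used once as its own control. Readouts are percent change from control at 10 μM, and the maximum change with the concentration where it occurred.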

[12] = organism: Canis familiaris; assay: In vitro electrophysiological activity in canine cardiac Purkinje fibres given as maximum % change for action potential duration at 0.1-100 uM concentration; format: functional, Canis lupus familiaris, Purkinje fiber
How it was run: (§4)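 Canine cardiac Purkinje fibres, intracellular recording at 1 s basic cycle length, over cumulative concentration ranges. Compound 10 mM stock in deionized water diluted into Tyrode's. Each fibre used once as its own control. Value is the maximum % change from control in APD at 95% repolarization, with the concentration where it occurred; both values given if a biphasic response (>20% reversal) occurred.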

[13] = organism: Canis familiaris; assay: In vitro electrophysiological evaluation in canine cardiac Purkinje fibres reported as maximum percent change Vmax concentration range of 1-100 uM; format: functional; conditions: Canis lupus familiaris; Purkinje fiber; how it was run: as §3
[14] = organism: Canis familiaris; assay: In vitro electrophysiological activity in canine cardiac Purkinje fibres given as maximum % change for action potential duration at 1 uM concentration; format: functional, Canis lupus familiaris, Purkinje fiber; how it was run: as §4
[15] = organism: Canis familiaris; assay: In vitro electrophysiological evaluation in canine cardiac Purkinje fibres reported as % change for action potential duration at 1-100 uM concentration range; format: functional, Canis lupus familiaris, Purkinje fiber; how it was run: as §3
[16] = organism: Canis familiaris; assay: In vitro electrophysiological evaluation in canine cardiac Purkinje fibres reported as % change for action potential duration at 0.1-100 uM concentration range; format: functional, Canis lupus familiaris, Purkinje fiber; how it was run: as §1
[17] = organism: Canis familiaris; assay: In vitro electrophysiological evaluation in canine cardiac Purkinje fibres reported as percent change Vmax concentration range of 0.1-100 uM; format: functional; conditions: Canis lupus familiaris; Purkinje fiber; how it was run: as §1
[18] = organism: Canis familiaris; assay: In vitro electrophysiological activity in canine cardiac Purkinje fibres given as maximum % change for action potential duration at 100 uM concentration; format: functional, Canis lupus familiaris, Purkinje fiber; how it was run: as §4

SMILES	CT [1] [%]	Vmax [2] [%]	Vmax [3] [%]	Vmax [4] [%]	APD95 [5] [%]	FRP [6] [%]	APD95 [7]	FRP [8] [%]	APD95 [9] [%]	CT [10] [%]	Vmax [11] [%]	APD95 [12]	Vmax [13] [%]	APD95 [14] [%]	APD95 [15] [%]	APD95 [16]	Vmax [17] [%]	APD95 [18] [%]
CCOC(=O)C(CC1C(=O)C2CCN1CC2)C(=O)c1ccc(Cl)c([N+](=O)[O-])c1.Cl (stereo not drawn)	<10	-12	< 10	< 10	0	20	-2% and -7%	17	-2	<10	–	–	–	–	–	–	–	–
CCN(CC)CCCCc1ccc(Cl)cc1	–	–	–	–	–	–	–	–	–	–	< 10	38% and 27%	-57	25	21	38% and 27%	< 10	-15
